High-throughput results: PubChem, Broad Institute
rRNA inh HTS – reduced GFP signal of wild-type E. coli, primary screen, bacterial rRNA inhibitor project, GFP/RFP fluorescence, OD600, single point; E. coli WT GFP vs humanized-ribosome RFP mutants, 24 h; active compounds read low; DMSO median 0, no signal -100; GFP signal change (wild-type ribosome), % (test concentration not listed); 350,000 compounds, 1.6% hits; AID 720706, 2013;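 active means significant combined selectivity score with lowered wild-type GFP, culture density cut under 30%, mutant RFP and density less affected; inactive means any of these conditions unmet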
PglD DTNB – C. jejuni PglD acetyltransferase inhibitors, primary screen, biochemical, DTNB colorimetric, single point. inhibition, % at 12.5 µM. 360,000 compounds, 0.098% hits. UDP-N-acetylbacillosamine N-acetyltransferase PglD (Campylobacter jejuni). purified PglD enzyme, DTNB colorimetric CoA detection. AID 602405, 2012; in the data active means inhibition above about 16%, passing the limit was not always enough; inconclusive means no clear call, values can overlap the other calls
DENV2 CPE – inhibitors of DENV2 cytopathic effect, primary screen, cell-based, plate reader, single concentration. DENV2-infected cells, cytopathic effect rescue. CPE inhibition, % at 9.99 µM. 350,000 compounds, 1.7% hits. AID 651640, 2012; in the data active means CPE inhibition above about 20%, passing the limit was not always enough; inconclusive means no clear call, values can overlap the other calls; tested in BHK-21 cells;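 further: 0% = median of neutral control wells and 100% = median of positive control wells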
Env fusion inh – inhibitors of HIV-1 Env-driven cell-cell fusion, primary screen, HeLa-JRFL effector, CEM21 target cells, luciferase. inhibition, % at 12.3 µM. 360,000 compounds, 1.1% hits;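 active means mean replicate inhibition score of at least 50 and every replicate individually at or above 50; inconclusive means only one of the two criteria met; inactive means mean below 50 and not all replicates reaching 50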;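 further: 0% = plate neutral controls and 100% = maraviroc near 300 nM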
FN deposit inh – inhibitors of fibronectin matrix deposition, primary screen, AH1F cells, Alexa488-fibronectin fluorescence, plate reader | inhibition, % at 12.6 µM | 350,000 compounds, 0.086% hits | AID 743247, 2014 | AH1F fibroblasts, overnight;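 active means mean inhibition across replicates of 30% or more, regardless of how many single replicates reach that level; inconclusive means mean under 30% yet at least half of replicates reach 30%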;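 further: positive control wells lacked labelled fibronectin entirely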
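Material: AH1F fibroblast monolayer depositing Alexa488-labelled fibronectin into matrix | Input: 10000 AH1F cells/well | Medium: DMEM plus 2% serum, read in PBS | Reagent: Alexa488-fibronectin, 24 nM final in well | Compound dosing: One dose per compound, pinned | Schedule: 1 h adhesion, overnight exposure | Measured by: Fluorescence at 485 nm excitation, 525 nm emission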
PGC1a acetyl inh – inhibitors of PGC1a acetylation signal, primary screen, cell-based, U2OS, AlphaScreen, inhibitor mode; inhibition, % at 15.6 µM; 350,000 compounds, 0.17% hits; AlphaScreen anti-acetyl-lysine; with virally co-expressed GCN5 acetyltransferase;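 active means every replicate shows inhibition of at least 40%; inconclusive means mean inhibition at least 40% but some replicate below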;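 further: 0% = neutral control wells and 100% = positive control wells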
* = called active by the depositor; ? = inconclusive; . = not tested or not shown; [ ] = another dose, or the depositor's remark. A selection: hits, their analogues and other compounds. The true share with any hit is near 3.5%.

SMILES	rRNA inh HTS	PglD DTNB	DENV2 CPE	Env fusion inh	FN deposit inh	PGC1a acetyl inh
CN1c2ccc(-c3ccccc3F)cc2[C@H]2[C@H](CCN2S(=O)(=O)c2ccc(F)cc2)[C@H]1CO	-2	-4	65*	.	-7	-8
CC1CCC(C(C)C)C(OC(=O)COC(=O)c2cccn2C)C1 (stereo not given)	.	-2	.	.	.	-7
COc1ccc(NC(=O)C(Cl)=C(Cl)Cl)cn1	9	.	3	1	19	-101
C[C@@H]1CN([C@H](C)CO)C(=O)Cc2cc(NC(=O)Nc3ccc(F)cc3)ccc2O[C@@H]1CN(C)Cc1ccc(C(=O)Nc2ccccc2N)cc1	-4	.	-2	.	.	2
O=C(NCCc1ccc(F)cc1)c1cccc(NC(=O)c2ccccc2)c1	-22*	-1	-3	7	0	.
C[C@@H]1CN([C@H](C)CO)C(=O)c2cccc(NC(=O)CCCCCC(=O)Nc3ccccc3N)c2O[C@@H]1CN(C)CC1CCCCC1	0	.	.	.	-13	.
Cc1cc(C(=O)Nc2cccc3c2O[C@H](CN(C)C)[C@H](C)CN([C@@H](C)CO)C3=O)n(C)n1	3	3	28*	-15[16.7 µM]	-11	5
C[C@H](CO)N1C[C@H](C)[C@H](CN(C)S(=O)(=O)c2ccc(Cl)cc2)Oc2ccc(NS(=O)(=O)c3cccs3)cc2CC1=O	2	3	8	22[16.7 µM]	.	5
O=C(N[C@@H]1CC[C@@H](CCNS(=O)(=O)c2cccc(Cl)c2)O[C@@H]1CO)c1ccncc1	-2	-2	-1	7[16.7 µM]	-11	4
C[C@H](CO)N1C[C@H](C)[C@H](CN(C)S(=O)(=O)c2ccc(Cl)cc2)OCCCC[C@H](C)Oc2ccc(NC(=O)CCCN(C)C)cc2C1=O	-12	-2	21*	-4[16.7 µM]	2	6
CO[C@@H]1CN(C)C(=O)c2cc(NC(C)=O)ccc2OC[C@@H](C)N(Cc2cc(F)ccc2F)C[C@@H]1C	-2	-2	?	15[16.7 µM]	-15	7
CC1(C(=O)NCc2ccc3c(c2)OCO3)CCN1Cc1csc2ccccc12 (stereo not given)	-63	0	-1	98*	-1	-3
CC[C@]1(C(=O)OC)[C@H]2C(=O)N(Cc3ccccc3)C(=O)[C@H]2[C@H]2CN=C(SCc3ccc(C(=O)OC)cc3)N21	-26*	7	-1	32	.	-4
Cc1ccc(NS(=O)(=O)c2ccc(C(=O)NCCCN3CCCC3=O)cc2)cc1C	4	-1	0	5	-7	.
CC(=O)c1ccc(NC(=S)NC(C)c2ccc(Cl)cc2Cl)cc1 (stereo not given)	-49*	0	.	4	.	-10
C[C@H]1CN([C@@H](C)CO)C(=O)Cc2cc(NC(=O)Nc3cccc4ccccc34)ccc2O[C@H]1CN(C)S(=O)(=O)c1ccccc1	-1	6	-5	71*[16.7 µM]	.	-4
O=C1/C(=C/c2cccs2)SC(=S)N1NS(=O)(=O)c1ccccc1	-27*	-22	-7	6	-1	13
CCCNC(=O)N[C@H]1CC[C@H](CCn2cc(C3CC3)nn2)O[C@H]1CO	-2	1	-4	20[16.7 µM]	2	13
CCC[C@H]1CC(=O)C=C(c2ccc(OC)cc2)ON1C(=O)OC(C)(C)C	-10	-4	57*	?	-6	.
COc1cc(C2c3cc4c(cc3OC(N3CCCCC3)C2C)OCO4)cc(OC)c1O (stereo not given)	0	.	1	-5	.	2
Cc1noc(C)c1NC(=O)N(C)C[C@@H]1OCCCC[C@H](C)Oc2ccc(NS(=O)(=O)c3ccc(Cl)cc3)cc2C(=O)N([C@H](C)CO)C[C@@H]1C	-3	0	32*	-6[16.7 µM]	-4	14
C[C@@H]1CN([C@H](C)CO)C(=O)c2cc(NS(C)(=O)=O)ccc2O[C@@H]1CN(C)C(=O)Nc1ccccc1	3	1	-3	.	.	4
CCCC(=O)Nc1ccc2c(c1)OC[C@@H](C)N(Cc1ccncc1)C[C@@H](C)[C@@H](OC)CN(C)C2=O	0	1	-7	-16[16.7 µM]	-5	2
C#CCNC(=O)C1=C[C@H](c2ccc3c(c2)OCO3)C[C@H](OCCCCO)O1	10	.	26*	-16	-2	.
CC(C)C[C@H]1COCn2nncc2CC[C@@H](Cc2ccccc2)C(=O)N1	2	.	-2	66*[16.7 µM]	-7	.
SMILES	rRNA inh HTS	PglD DTNB	DENV2 CPE	Env fusion inh	FN deposit inh	PGC1a acetyl inh
C[C@@H]1CCCCO[C@H](CN(C)Cc2ccccc2)[C@@H](C)CN([C@@H](C)CO)C(=O)c2cc(NC(=O)c3ccccc3)ccc2O1	0	2	54*	11[16.7 µM]	19	2
COCC(=O)Nc1ccc2c(c1)[C@H]1C[C@@H](CC(=O)NC3CCCCC3)O[C@H](CO)[C@H]1O2	2	2	33*	0[16.7 µM]	5	-8
Cc1ccc(S(=O)(=O)Nc2ccc3c(c2)C(=O)N([C@@H](C)CO)C[C@H](C)[C@@H](CN(C)C(=O)Nc2ccc(C(F)(F)F)cc2)OCCCC[C@H](C)O3)cc1	5	2	5	69*[16.7 µM]	-6	-3
O=S1(=O)CCO[C@H]2Cc3ccccc3[C@H]2N1Cc1cccc(F)c1	-43	-2	-17	2	-7	-8
CCSc1nc2sc3c(c2c(=O)n1CC)CCC3	-26	7	40*	-6	6	7
CN(C)C(=O)c1ccc(NC(=O)CSc2nc3ccccc3[nH]2)cc1	-21*	.	5	-11	3	.
CO[C@@H]1CN(C)C(=O)c2ccc(NC(=O)c3cc(C)on3)cc2OC[C@H](C)N(C(=O)C2CC2)C[C@H]1C	-2	-1	32*	.	2	.
O=C(N[C@H]1CC[C@H](CCNS(=O)(=O)c2ccc(F)cc2)O[C@@H]1CO)C1CCCC1	-3	1	32*	6[16.7 µM]	.	6
COc1cccc(CNC(=O)[C@@H]2[C@@H](CO)[C@@H]3Cn4c(ccc(-c5cccnc5)c4=O)[C@H]2N3C(C)=O)c1	1	-2	-6	.	.	.
Cc1sc2ncnc(N3CCC(C(=O)N(C)CC(=O)Nc4ccccc4Cl)CC3)c2c1C	-32	-1	7	24	-1	.
